ChEMBL document CHEMBL4007381, “Synthesis, X-ray crystal structure and anti-tumor activity of calix[n]arene polyhydroxyamine derivatives” (Eur J Med Chem, 2016)
The source made the active and inactive calls. The calls are words filed in the database; no cut-off is given here.

Assays:
[1] = test system: A549; assay: Cytotoxicity against human A549 cells assessed as reduction in cell viability at 10 uM measured after 72 hrs by SRB assay relative to control; format: functional; settings: A549, 72 h, read-out: GI
How it was run: (§1)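 Adherent cells were seeded at 1-5 × 10⁴/well and grown 24 h at 37 °C in 5% CO₂. They were treated at a single 10 µM concentration for 72 h in triplicate wells. Read-out was SRB staining after TCA fixation, with dye dissolved in Tris base and OD read at 565 nm. Viability was expressed relative to control.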

[2] = test system: SK-OV-3; assay: Cytotoxicity against human SKOV3 cells assessed as reduction in cell viability at 10 uM measured after 72 hrs by SRB assay relative to control; format: functional; settings: SK-OV-3, 72 h, read-out: GI; how it was run: as §1
[3] = test system: SW1990; assay: Cytotoxicity against human SW1990 cells assessed as reduction in cell viability at 10 uM measured after 72 hrs by SRB assay relative to control; format: functional; settings: SW1990, 72 h, read-out: GI; how it was run: as §1
[4] = test system: HeLa; assay: Cytotoxicity against human HeLa cells assessed as reduction in cell viability at 10 uM measured after 72 hrs by SRB assay relative to control; format: functional; settings: read-out: GI; how it was run: as §1
[5] = test system: Raji; assay: Cytotoxicity against human Raji cells assessed as reduction in cell viability at 10 uM measured after 72 hrs by MTT assay relative to control; format: functional; settings: read-out: GI
How it was run: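 Raji suspension cells were seeded at 1-5 × 10⁴/well and grown 24 h. They were treated at 10 µM for 72 h in triplicate wells. Read-out was MTT for 4 h, then solubilization in HCl/isopropanol/SDS overnight and OD at 550 nm, relative to control.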

[6] = test system: MDA-MB-231; assay: Cytotoxicity against human MDA-MB-231 cells assessed as reduction in cell viability at 10 uM measured after 72 hrs by SRB assay relative to control; format: functional; settings: MDA-MB-231, 72 h, read-out: GI; how it was run: as §1
[7] = test system: SW1990; assay: Cytotoxicity against human SW1990 cells assessed as reduction in cell viability measured after 72 hrs by SRB assay; format: functional, cell-based; settings: SW1990, 72 h
How it was run: (§2)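 Adherent cells in log phase were seeded at 1-5 × 10⁴/well and grown 24 h at 37 °C in 5% CO₂. They were exposed to 10 concentrations for 72 h, three wells each, then fixed with TCA and stained with SRB. Bound dye was dissolved in Tris base and read at OD 565 nm. Survival was expressed relative to vehicle (100%). Means came from ≥3 independent experiments, and apparent IC50 was read from the dose-response curves.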

[8] = test system: HeLa; assay: Cytotoxicity against human HeLa cells assessed as reduction in cell viability measured after 72 hrs by SRB assay; format: functional, cell-based; how it was run: as §2
[9] = test system: Raji; assay: Cytotoxicity against human Raji cells assessed as reduction in cell viability measured after 72 hrs by MTT assay; format: functional, cell-based
How it was run: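 Raji suspension cells (RPMI 1640, 10% FBS) were seeded at 1-5 × 10⁴/well and grown 24 h at 37 °C in 5% CO₂. They were exposed to 10 concentrations for 72 h in triplicate wells. MTT was added for 4 h, then HCl/isopropanol/SDS was added overnight, and OD was read at 550 nm. Data are means of ≥3 independent experiments, relative to vehicle, with apparent IC50 taken from the dose-response curves.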

[10] = test system: MDA-MB-231; assay: Cytotoxicity against human MDA-MB-231 cells assessed as reduction in cell viability measured after 72 hrs by SRB assay; format: functional, cell-based; settings: MDA-MB-231, 72 h; how it was run: as §2
[11] = test system: A549; assay: Cytotoxicity against human A549 cells assessed as reduction in cell viability measured after 72 hrs by SRB assay; format: functional, cell-based; settings: A549, 72 h; how it was run: as §2
[12] = test system: SK-OV-3; assay: Cytotoxicity against human SKOV3 cells assessed as reduction in cell viability measured after 72 hrs by SRB assay; format: functional, cell-based; settings: SK-OV-3, 72 h; how it was run: as §2
[13] = test system: SK-OV-3; assay: Cell cycle arrest in human SKOV3 cells assessed as accumulation at G0/G1 phase at 3 uM measured after 48 hrs by propidium iodide staining-based FACS analysis (reference value: 49.47 +/- 1.91%); format: functional
[14] = test system: SK-OV-3; assay: Cell cycle arrest in human SKOV3 cells assessed as accumulation at S phase at 3 uM measured after 48 hrs by propidium iodide staining-based FACS analysis(reference value: 37.31 +/- 3.48%); format: functional
[15] = test system: SK-OV-3; assay: Cell cycle arrest in human SKOV3 cells assessed as decrease in accumulation at G2/M phase at 3 uM measured after 48 hrs by propidium iodide staining-based FACS analysis; format: functional
[16] = test system: SK-OV-3; assay: Induction of apoptosis in human SKOV3 cells assessed as upregulation of caspase3 expression at 3 uM measured after 24 to 48 hrs by Hoechst-33342 staining-based immunofluorescent analysis relative to DMSO-control; format: functional, cell-based
How it was run: (§3)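 SKOV3 cells in 24-well plates were given 3 µM compound or DMSO. They were fixed with 4% paraformaldehyde for 20 min, permeabilized with 0.3% Triton X-100 for 10 min and blocked with sheep serum. Primary antibody (caspase-3, p53, Bcl-2 or Bax) was applied overnight at 4 °C, then fluorescein-conjugated secondary for 1 h and Hoechst 33342 for 15 min. Slides were imaged by fluorescence microscopy.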

[17] = test system: SK-OV-3; assay: Induction of apoptosis in human SKOV3 cells assessed as upregulation of p53 expression at 3 uM measured after 24 to 48 hrs by Hoechst-33342 staining-based immunofluorescent analysis relative to DMSO-control; format: functional, cell-based; how it was run: as §3
[18] = test system: SK-OV-3; assay: Induction of apoptosis in human SKOV3 cells assessed as downregulation of Bcl2 expression at 3 uM measured after 24 to 48 hrs by Hoechst-33342 staining-based immunofluorescent analysis relative to DMSO-control; format: functional, cell-based; how it was run: as §3
[19] = test system: SK-OV-3; assay: Induction of apoptosis in human SKOV3 cells assessed as effect on Bax expression at 3 uM measured after 24 to 48 hrs by Hoechst-33342 staining-based immunofluorescent analysis relative to DMSO-control; format: functional, cell-based; how it was run: as §3
[20] = test system: SK-OV-3; assay: Cell cycle arrest in human SKOV3 cells assessed as accumulation at G0/G1 phase at 10 uM measured after 48 hrs by propidium iodide staining-based FACS analysis; format: functional
[21] = test system: SK-OV-3; assay: Cell cycle arrest in human SKOV3 cells assessed as decrease in accumulation at S phase at 10 uM measured after 48 hrs by propidium iodide staining-based FACS analysis; format: functional
[22] = test system: SK-OV-3; assay: Cell cycle arrest in human SKOV3 cells assessed as decrease in accumulation at G2/M phase at 10 uM measured after 48 hrs by propidium iodide staining-based FACS analysis; format: functional

SMILES | inhibition of growth at 10 µM [1] [%] | inhibition of growth at 10 µM [2] [%] | inhibition of growth at 10 µM [3] [%] | inhibition of growth at 10 µM [4] [%] | inhibition of growth at 10 µM [5] [%] | inhibition of growth at 10 µM [6] [%] | also measured
CC(C)(C)c1cc2c(OCC(=O)N(CCO)CCO)c(c1)Cc1cc(C(C)(C)C)cc(c1OCC(=O)N(CCO)CCO)Cc1cc(C(C)(C)C)cc(c1OCC(=O)N(CCO)CCO)Cc1cc(C(C)(C)C)cc(c1OCC(=O)N(CCO)CCO)Cc1cc(C(C)(C)C)cc(c1OCC(=O)N(CCO)CCO)Cc1cc(C(C)(C)C)cc(c1OCC(=O)N(CCO)CCO)Cc1cc(C(C)(C)C)cc(c1OCC(=O)N(CCO)CCO)Cc1cc(C(C)(C)C)cc(c1OCC(=O)N(CCO)CCO)C2 | 0 | 25 | 5 | 10 | 11 | 11 | 
CC(C)(C)c1cc2c(O)c(c1)Cc1cc(C(C)(C)C)cc(c1OCC(=O)N(CCO)CCO)Cc1cc(C(C)(C)C)cc(c1O)Cc1cc(C(C)(C)C)cc(c1OCC(=O)N(CCO)CCO)C2 | 16 | 42 | 59 | 95 | 77 | 95 | IC50 [7]: 11.3 µM; IC50 [8]: 8.1 µM; IC50 [9]: 11.2 µM; IC50 [10]: 5.2 µM
O=C(COc1c2cccc1Cc1cccc(c1OCC(=O)N(CCO)CCO)Cc1cccc(c1OCC(=O)N(CCO)CCO)Cc1cccc(c1OCC(=O)N(CCO)CCO)Cc1cccc(c1OCC(=O)N(CCO)CCO)Cc1cccc(c1OCC(=O)N(CCO)CCO)C2)N(CCO)CCO | 5 | 19 | 0 | 9 | 6 | 22 | 
CC(C)(C)c1cc2c(OCC(=O)NCCO)c(c1)Cc1cc(C(C)(C)C)cc(c1OCC(=O)NCCO)Cc1cc(C(C)(C)C)cc(c1OCC(=O)NCCO)Cc1cc(C(C)(C)C)cc(c1OCC(=O)NCCO)Cc1cc(C(C)(C)C)cc(c1OCC(=O)NCCO)Cc1cc(C(C)(C)C)cc(c1OCC(=O)NCCO)Cc1cc(C(C)(C)C)cc(c1OCC(=O)NCCO)Cc1cc(C(C)(C)C)cc(c1OCC(=O)NCCO)C2 | 8 | 26 | 5 | 23 | 24 | 12 | 
O=C(COc1c2cccc1Cc1cccc(c1OCC(=O)NCCO)Cc1cccc(c1OCC(=O)NCCO)Cc1cccc(c1OCC(=O)NCCO)Cc1cccc(c1OCC(=O)NCCO)Cc1cccc(c1OCC(=O)NCCO)C2)NCCO | 7 | 10 | 3 | 6 | 18 | 4 | 
O=C(COc1c2cccc1Cc1cccc(c1OCC(=O)NCCO)Cc1cccc(c1OCC(=O)NCCO)Cc1cccc(c1OCC(=O)NCCO)Cc1cccc(c1OCC(=O)NCCO)Cc1cccc(c1OCC(=O)NCCO)Cc1cccc(c1OCC(=O)NCCO)Cc1cccc(c1OCC(=O)NCCO)C2)NCCO | 2 | 1 | 4 | 32 | 7 | 27 | 
O=C(COc1c2cccc1Cc1cccc(c1O)Cc1cccc(c1OCC(=O)N(CCO)CCO)Cc1cccc(c1O)C2)N(CCO)CCO | 7 | 34 | 4 | 38 | 34 | 22 | 
CC(C)(C)c1cc2c(OCC(=O)N(CCO)CCO)c(c1)Cc1cc(C(C)(C)C)cc(c1OCC(=O)N(CCO)CCO)Cc1cc(C(C)(C)C)cc(c1OCC(=O)N(CCO)CCO)Cc1cc(C(C)(C)C)cc(c1OCC(=O)N(CCO)CCO)Cc1cc(C(C)(C)C)cc(c1OCC(=O)N(CCO)CCO)Cc1cc(C(C)(C)C)cc(c1OCC(=O)N(CCO)CCO)C2 | 0 | 26 | 26 | 0 | 14 | 0 | 
O=C(COc1c2cccc1Cc1cccc(c1OCC(=O)N(CCO)CCO)Cc1cccc(c1OCC(=O)N(CCO)CCO)Cc1cccc(c1OCC(=O)N(CCO)CCO)Cc1cccc(c1OCC(=O)N(CCO)CCO)Cc1cccc(c1OCC(=O)N(CCO)CCO)Cc1cccc(c1OCC(=O)N(CCO)CCO)Cc1cccc(c1OCC(=O)N(CCO)CCO)C2)N(CCO)CCO | 6 | 25 | 2 | 18 | 11 | 13 | 
CC(C)(C)c1cc2c(OCC(=O)NCCO)c(c1)Cc1cc(C(C)(C)C)cc(c1OCC(=O)NCCO)Cc1cc(C(C)(C)C)cc(c1OCC(=O)NCCO)Cc1cc(C(C)(C)C)cc(c1OCC(=O)NCCO)Cc1cc(C(C)(C)C)cc(c1OCC(=O)NCCO)Cc1cc(C(C)(C)C)cc(c1OCC(=O)NCCO)C2 | 7 | 24 | 4 | 40 | 38 | 12 | 
CC(C)(C)c1cc2c(O)c(c1)Cc1cc(C(C)(C)C)cc(c1OCC(=O)NCCO)Cc1cc(C(C)(C)C)cc(c1O)Cc1cc(C(C)(C)C)cc(c1OCC(=O)NCCO)C2 | 89 | 97 | 95 | 100 | 100 | 99 | IC50 [11]: 4 µM; IC50 [12]: 2.8 µM; IC50 [7]: 4.3 µM; IC50 [8]: 2.7 µM; IC50 [9]: 5 µM; IC50 [10]: 5.3 µM; Activity [13]: 64.25%; Activity [14]: 24.19%; Activity [15]: Active; Activity [16]: Active; Activity [17]: Active; Activity [18]: Active; Activity [19]: inactive
O=C(COc1c2cccc1Cc1cccc(c1O)Cc1cccc(c1OCC(=O)NCCO)Cc1cccc(c1O)C2)NCCO | 13 | 86 | 10 | 46 | 29 | 57 | IC50 [12]: 2.3 µM; IC50 [10]: 1.6 µM; Activity [20]: Active; Activity [21]: Active; Activity [22]: Active
